Measured values from ChEMBL document CHEMBL4043142, “Discovery of new leads against Mycobacterium tuberculosis using scaffold hopping and shape based similarity” (Bioorg Med Chem, 2017).
Values after ≈ are worked out from the molar mass of the structure shown.

Columns and labels:
[1] = test system: Mycobacterium tuberculosis; assay: Antitubercular activity against Mycobacterium tuberculosis H37Rv ATCC 25618 after 6 days by resazurin dye based assay; type: functional; conditions: H37Rv ATCC 25618, 144 h
Vero = assay: Cytotoxicity against African green monkey Vero cells after 72 hrs by MTT assay; type: cell-based; conditions: Chlorocebus sabaeus
HepG2 [2] = assay: Cytotoxicity against human HepG2 cells after 48 hrs by CellTiter-Glo assay; type: cell-based; conditions: HepG2, 48 h
[3] = Half life in mouse microsomes; type: ADME, Microsome
[4] = Protection index, ratio of IC50 for HepG2 cells to MIC for Mycobacterium tuberculosis H37Rv
[5] = Protection index, ratio of IC50 for African green monkey Vero cells to MIC for Mycobacterium tuberculosis H37Rv
[6] = test system: Mycobacterium tuberculosis; assay: Antitubercular activity against Mycobacterium tuberculosis H37Rv after 5 days by microplate alamar blue assay; type: functional; conditions: 120 h
Staphylococcus aureus = assay: Antimicrobial activity against gram-positive Staphylococcus aureus ATCC 43300 at 32 ug/ml after 18 hrs; type: functional; conditions: ATCC 43300, 18 h
How it was run: (§1)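 Whole-cell growth inhibition screen at a single final concentration of 32 µg/mL, in duplicate on different plates, with 0.3% DMSO final. Bacteria grown overnight in cation-adjusted Mueller Hinton broth at 37°C, diluted 40-fold, and grown 1.5-3 h to mid-log. Wells seeded at 5×10^5 CFU/mL and incubated 18 h at 37°C without shaking. OD600 read; percent inhibition calculated against media-only and untreated-bacteria controls on the same plate. Colistin (Gram-negative) and vancomycin (Gram-positive) were the standards.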

Pseudomonas aeruginosa = assay: Antimicrobial activity against gram-negative Pseudomonas aeruginosa ATCC 27853 at 32 ug/ml after 18 hrs; type: functional; conditions: ATCC 27853, 18 h; how it was run: as §1
Candida albicans = assay: Antifungal activity against Candida albicans ATCC 90028 at 32 ug/ml after 24 hrs; type: functional; conditions: ATCC 90028, 24 h
[7] = test system: Mycobacterium tuberculosis; assay: Antitubercular activity against Mycobacterium tuberculosis H37Rv at 50 ug/ml after 5 days by microplate alamar blue assay relative to control; type: functional; conditions: 120 h
How it was run: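 M. tuberculosis H37Rv tested by microplate alamar blue assay, reading the resazurin-to-resorufin colour change, at an initial 50 µg/ml. Rifampicin and isoniazid were the standards.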

[8] = test system: Mycobacterium tuberculosis; assay: Antitubercular activity against clinical isolates of Mycobacterium tuberculosis by broth microdilution assay; type: functional
Klebsiella pneumoniae = assay: Antimicrobial activity against gram-negative Klebsiella pneumoniae ATCC 700603 at 32 ug/ml after 18 hrs; type: functional; conditions: ATCC 700603, 18 h; how it was run: as §1
Acinetobacter baumannii = assay: Antimicrobial activity against gram-negative Acinetobacter baumannii ATCC 19606 at 32 ug/ml after 18 hrs; type: functional; conditions: ATCC 19606 = CIP 70.34 = JCM 6841, 18 h; how it was run: as §1
Cryptococcus neoformans = assay: Antifungal activity against Cryptococcus neoformans var. grubii ATCC 208821 at 32 ug/ml after 24 hrs; type: functional; conditions: ATCC 208821, 24 h
How it was run: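 Single-concentration antifungal screen at a final 32 µg/mL, n=2 on different plates. Fungi grown 3 days on YPD agar at 30°C; suspension of 1-5×10^6 cells/mL made from five colonies, then diluted in YNB broth. Incubated 35°C for 24 h without shaking. C. albicans read at OD530. C. neoformans read as OD600-570 after resazurin (0.001% final) and a further 2 h at 35°C. Inhibition calculated against on-plate controls; fluconazole was the standard.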

HepG2 [9] = assay: Cytotoxicity against human HepG2 cells after 24 hrs by MTT assay; type: cell-based; conditions: HepG2, 24 h
How it was run: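 HepG2 cells seeded at 25,000-50,000 per well and allowed to adhere about 24 h at 37°C in 5% CO2. Serial dilutions (300, 100, 50, 10, 1, 0.1 µM) added in triplicate and incubated 24 h. MTT added to 10% of the total volume for 2-4 h in the dark. Formazan dissolved in 100% DMSO, absorbance read at 570 nm, and IC50 calculated.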

[10] = Cytotoxicity against African green monkey Vero cells after 72 hrs by sulforhodamine B assay; type: cell-based; conditions: chlorocebus sabaeus
[11] = Drug metabolism in rat liver microsomes after 60 mins; type: ADME, microsome; conditions: read-out: Drug metabolism
How it was run: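 Rat liver microsomes incubated with compound for 60 min. Stability followed as the peak area ratio of compound to internal standard. p-Nitrophenol conversion to p-nitrocatechol served as the positive control.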

Liver = assay: Drug level in rat liver microsomes treated with p-nitrophenol after 60 mins; type: ADME, microsome; conditions: 1 h
How it was run: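 p-Nitrophenol incubated 60 min with rat liver microsomes as the positive control; its conversion to p-nitrocatechol was measured.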

SMILES | MIC95 [6] | inhibition at 32 µg/mL (Staphylococcus aureus) | inhibition at 32 µg/mL (Pseudomonas aeruginosa) | inhibition at 32 µg/mL (Candida albicans) | inhibition at 50 µg/mL [7] | further results
COc1ccc(-c2cc(CN3CCSCC3)c(C)n2-c2ccc(F)cc2)cc1 | – | – | – | – | – | MIC [1]: 0.2 µM (≈ 0.0793 µg/mL); IC50 (Vero): > 302 µM; IC50 (HepG2 [2]): > 2420 µM; half-life [3]: < 5 min; Ratio [4]: 127.5 - 1937.5; Ratio [5]: 127.5 - 1937.5
CSc1ccc(-c2cc(CN3CCSCC3)c(C)n2-c2ccc(F)cc2)cc1 | – | – | – | – | – | MIC [1]: 0.16 µM (≈ 0.066 µg/mL); IC50 (Vero): 15.2 µM; IC50 (HepG2 [2]): 5.9 µM; half-life [3]: 10 min; Ratio [4]: 127.5 - 1937.5; Ratio [5]: 127.5 - 1937.5
Cc1ccn2c(CN3CCOCC3)c(-c3ccccc3)nc2c1 | 40 µg/mL (≈ 130 µM) | 15.8 to 23.5% | 10.6 to 15.2% | 0.89 to 1.68% | 95% | –
Cc1c(CN2CCN(C)CC2)cc(-c2ccc(Cl)cc2)n1-c1ccc(Cl)cc1 | – | – | – | – | – | MIC [1]: 5 µM (≈ 2.07 µg/mL); IC50 (HepG2 [2]): 7.8 µM; half-life [3]: > 30 min; Ratio [4]: 127.5 - 1937.5; Ratio [5]: 127.5 - 1937.5; MIC [8]: 1.5 µg/mL (≈ 3.62 µM)
Cc1ccc(-c2cc(CN3CCSCC3)c(C)n2-c2ccc(F)cc2)cc1 | – | – | – | – | – | MIC [1]: 0.16 µM (≈ 0.0609 µg/mL); IC50 (Vero): 179 µM; IC50 (HepG2 [2]): 24 µM; half-life [3]: 8.2 min; Ratio [4]: 127.5 - 1937.5; Ratio [5]: 127.5 - 1937.5
COc1ccc(-c2nc3ccccc3n2-c2ccc(Cl)cc2)c(OC)c1 | 48.3 µg/mL (≈ 132 µM) | 10.9 to 14.2% | – | 2.68 to 3.53% | 95% | inhibition at 32 µg/mL (Klebsiella pneumoniae): 3.25 to 9.39%
Fc1ccc(-c2nc3ccccn3c2CN2CCOCC2)cc1 | 22.2 µg/mL (≈ 71.3 µM) | 22.3 to 30.3% | 11 to 14.3% | 0.63 to 5.39% | 95% | –
COc1ccc(-c2nc3ccccc3n2-c2ccccc2)cc1O | 8 µg/mL (≈ 25.3 µM) | 7.7 to 15.5% | 1.32 to 7.73% | 6.64 to 11.3% | 95% | –
Cc1c(CN2CCOCC2)cc(-c2ccc(C(C)C)cc2)n1-c1ccc(F)cc1 | – | – | – | – | – | MIC [1]: 0.12 µM (≈ 0.0471 µg/mL); IC50 (Vero): 50.1 µM; IC50 (HepG2 [2]): 15.3 µM; half-life [3]: > 30 min
Cc1ccn2c(CN3CCCCC3)c(-c3ccccc3)nc2c1 | 33.7 µg/mL (≈ 110 µM) | – | – | – | 95% | –
COc1ccc(-c2nc3ccccc3n2-c2ccc(C(C)C)cc2)cc1 | > 50 µg/mL | 6.25 to 12.4% | 6.29 to 15.7% | 13.1 to 14.2% | 68% | inhibition at 32 µg/mL (Acinetobacter baumannii): 23.8 to 36.1%; inhibition at 32 µg/mL (Cryptococcus neoformans): 7.06 to 11%
COc1ccc(-c2nc3ccccc3n2-c2cc(C)ccc2C)cc1 | > 50 µg/mL | 9.57 to 10% | 5.72 to 19.7% | 1.69 to 4.32% | 80% | inhibition at 32 µg/mL (Acinetobacter baumannii): 3.5 to 38.8%
c1ccc(-c2nc3ccccn3c2CN2CCCCC2)cc1 | > 50 µg/mL | 14.8 to 19.4% | 11.4 to 17.7% | 2.41 to 3.93% | 95% | inhibition at 32 µg/mL (Acinetobacter baumannii): 1.56 to 10.4%
COc1ccc(-c2nc3ccccc3n2-c2ccc(F)cc2)cc1 | > 50 µg/mL | 11.6 to 12.7% | 5.18 to 12.8% | 1.62 to 1.69% | 6% | –
c1ccc(-c2nc3ccccn3c2CN2CCOCC2)cc1 | > 50 µg/mL | 26.1 to 28.6% | 9.04 to 16.5% | 0.3 to 6.38% | 95% | inhibition at 32 µg/mL (Klebsiella pneumoniae): 2.52 to 13.8%; inhibition at 32 µg/mL (Cryptococcus neoformans): 2.71 to 3.04%
Cc1ccn2c(CN3CCOCC3)c(-c3ccc(F)cc3)nc2c1 | 23.9 µg/mL (≈ 73.5 µM) | 20.1 to 21.8% | 9.71 to 27% | 2.74 to 7.44% | 95% | –
COc1ccc(-c2nc3ccccc3n2-c2cccc(Cl)c2)cc1 | > 50 µg/mL | 14.1 to 16% | 7.07 to 24.5% | 4.66 to 7.76% | 0% | –
Cc1ccc2nc(-c3ccc(F)cc3)c(CN3CCOCC3)n2c1 | 17 µg/mL (≈ 52.2 µM) | 25.1 to 26.2% | – | 3.4 to 6.17% | 95% | –
COc1ccc(-c2nc3ccccc3n2-c2ccc(Cl)cc2)cc1OC | 20.3 µg/mL (≈ 55.6 µM) | 1.03 to 9.81% | – | 7.63 to 8.23% | 95% | inhibition at 32 µg/mL (Acinetobacter baumannii): 39.9 to 42.6%; inhibition at 32 µg/mL (Cryptococcus neoformans): 0.95 to 4.02%; IC50 (HepG2 [9]): 49.9 µM; GI50 at 72 h [10]: 8.2 µM; metabolised at 1 h [11]: 5%
Oc1ccc(-c2nc(-c3ccccc3)cn2-c2ccccc2)cc1 | 17.8 µg/mL (≈ 57 µM) | – | – | – | 95% | –
COc1ccc(-c2nc3ccccc3n2-c2ccc(Br)cc2)cc1 | > 50 µg/mL | 12.3 to 15% | – | 9.75 to 11.7% | 92% | inhibition at 32 µg/mL (Acinetobacter baumannii): 1.56 to 58.1%; IC50 (HepG2 [9]): 113 µM; GI50 at 72 h [10]: 5 µM; metabolised at 1 h [11]: 2%
COc1ccc(-c2nc3ccccc3n2-c2ccc(Cl)cc2)cc1 | 2.3 µg/mL (≈ 6.87 µM) | – | 1.34 to 9.75% | 12.2 to 12.9% | 95% | IC50 (HepG2 [9]): 203 µM; GI50 at 72 h [10]: 29 µM; metabolised at 1 h [11]: 0%
COc1ccc(-c2nc3ccccc3n2-c2cccc(OC)c2)cc1 | > 50 µg/mL | 7.42 to 20.4% | 9.8 to 11.2% | 5.26 to 8.76% | 14% | inhibition at 32 µg/mL (Acinetobacter baumannii): 19.7 to 59.9%
COc1ccc(-c2nc(-c3ccccc3)cn2-c2ccccc2)cc1 | 20.3 µg/mL (≈ 62.2 µM) | 3.07 to 13.3% | 2.98 to 16.6% | 17.5 to 26.4% | 95% | inhibition at 32 µg/mL (Acinetobacter baumannii): 23.1 to 34.8%
COc1cccc(-c2nc3ccccc3n2-c2ccc(Cl)cc2)c1 | > 50 µg/mL | – | 2.25 to 13% | 4.73 to 28.1% | 67% | inhibition at 32 µg/mL (Acinetobacter baumannii): 49.4 to 50.8%; inhibition at 32 µg/mL (Cryptococcus neoformans): 6.16 to 19.6%
O=[N+]([O-])c1ccc(O)c(O)c1 [4-Nitrocatechol] | – | – | – | – | – | Drug metabolism (Liver): Metabolite_Detected
NNC(=O)c1ccncc1 [ISONIAZID] | 0.06 to 0.11 µg/mL (≈ 0.438 to 0.802 µM) | – | – | – | 95% | –
CO[C@H]1/C=C/O[C@@]2(C)Oc3c(C)c(O)c4c(O)c(c(/C=N/N5CCN(C)CC5)c(O)c4c3C2=O)NC(=O)/C(C)=C\C=C\[C@H](C)[C@H](O)[C@@H](C)[C@@H](O)[C@@H](C)[C@H](OC(C)=O)[C@@H]1C [RIFAMPIN] | 0.03 to 0.5 µg/mL (≈ 0.0365 to 0.608 µM) | – | – | – | 95% | –
